Test results reported in ChEMBL document CHEMBL1156231, “Alkylation of a human telomere sequence by heterotrimeric chlorambucil PI polyamide conjugates” (Bioorg Med Chem, 2010).
Activity calls are given as the source filed them. No cut-off for these calls is given here.

Tests used:
Nucleic Acid [1] = experiment: Binding affinity to human telomeric DNA expressed in Escherichia coli DH5alpha assessed as alkylation of G rich 5^-GGTTAGGGTTA-3^ strand at 50 to 200 nM after 24 hrs by PAGE
Procedure, shortened: (§1)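 5'-Texas Red-labelled telomere-containing DNA fragment (insert cloned and propagated in E. coli DH5a, PCR-amplified, purified), alkylated with conjugate at various concentrations in 5 mM sodium phosphate buffer pH 7.0, 10% DMF, room temperature, 24 h. Reaction stopped with calf thymus DNA and heating 95 °C, 5 min. Alkylation sites read by high-resolution denaturing polyacrylamide gel electrophoresis.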

Nucleic Acid [2] = experiment: Binding affinity to human telomeric DNA expressed in Escherichia coli DH5alpha assessed as alkylation of complementary C rich site at 50 to 200 nM after 24 hrs by PAGE analysis; procedure, shortened: as §1
Nucleic Acid [3] = experiment: Binding affinity to human telomeric DNA expressed in Escherichia coli DH5alpha assessed as alkylation of G and C rich strand at 10 nM after 24 hrs by PAGE analysis; procedure, shortened: as §1

For `CN(C)CCCNC(=O)c1nc(NC(=O)c2nc(NC(=O)c3nc(NC(=O)CCNC(=O)CCNC(=O)c4nc(NC(=O)c5nc(NC(=O)c6nc(NC(=O)CCCc7ccc(N(CCCl)CCCl)cc7)cn6C)cn5C)cn4C)cn3C)cn2C)cn1C`, the Activity (Nucleic Acid [1]) was “inactive”, the Activity (Nucleic Acid [2]) was “Active” and the Activity (Nucleic Acid [3]) was “Active”.
